Measured values as given in ChEMBL document CHEMBL4177753, “Structural Modification of Natural Product Ganomycin I Leading to Discovery of a α-Glucosidase and HMG-CoA Reductase Dual Inhibitor Improving Obesity and Metabolic Dysfunction in Vivo” (J Med Chem, 2018).
Active and inactive are the calls of the source. The rule behind the calls is not given here.

Tests used:
Fusobacterium = assay: Decrease in Fusobacterium levels in cecum of ob/ob mouse at 3 mg/kg administered daily via oral gavage for 31 days by 16S rRNA gene high-throughput sequencing method; assay type: functional, organism-based
How it was run: (§1)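 Male ob/ob mice dosed daily by gavage at 1.0 or 3.0 mg/kg, compared with vehicle group. DNA extracted from about 150 mg caecum contents. 16S rRNA V3–V4 region amplified and sequenced on Illumina HiSeq PE250. Community compared by NMDS/MRPP; discriminant taxa identified by LEfSe.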

[1] = target: T1, 3-hydroxy-3-methylglutaryl-coenzyme A reductase (Sus scrofa, UniProt Q1W675); assay: (§2) Inhibition of pig liver microsomal HMG-CoA reductase by colorimetric method
T1 sequence (Q1W675 whole entry): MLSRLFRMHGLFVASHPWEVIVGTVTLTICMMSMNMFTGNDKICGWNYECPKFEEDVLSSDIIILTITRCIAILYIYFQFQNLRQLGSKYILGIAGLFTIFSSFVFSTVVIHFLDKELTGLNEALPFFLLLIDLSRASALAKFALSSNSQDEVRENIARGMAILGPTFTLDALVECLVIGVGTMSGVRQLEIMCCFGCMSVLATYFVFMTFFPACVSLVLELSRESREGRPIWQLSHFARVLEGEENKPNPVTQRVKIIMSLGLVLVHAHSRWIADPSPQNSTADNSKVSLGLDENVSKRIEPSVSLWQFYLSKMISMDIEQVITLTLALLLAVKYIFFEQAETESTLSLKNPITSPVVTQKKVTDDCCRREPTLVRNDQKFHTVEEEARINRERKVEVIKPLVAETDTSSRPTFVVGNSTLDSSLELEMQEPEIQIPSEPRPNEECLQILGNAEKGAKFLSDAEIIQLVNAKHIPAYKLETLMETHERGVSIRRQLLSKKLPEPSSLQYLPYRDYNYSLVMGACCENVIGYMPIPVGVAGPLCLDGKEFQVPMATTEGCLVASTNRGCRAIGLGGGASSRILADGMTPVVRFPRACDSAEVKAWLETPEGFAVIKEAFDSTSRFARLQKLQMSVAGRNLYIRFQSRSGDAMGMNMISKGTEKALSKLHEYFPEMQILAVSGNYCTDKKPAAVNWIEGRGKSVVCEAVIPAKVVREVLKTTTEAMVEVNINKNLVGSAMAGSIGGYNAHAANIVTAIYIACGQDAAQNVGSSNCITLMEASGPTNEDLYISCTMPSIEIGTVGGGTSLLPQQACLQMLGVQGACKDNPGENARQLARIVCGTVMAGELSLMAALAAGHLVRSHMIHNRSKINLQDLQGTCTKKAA
How it was run: (§3)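 Pig liver microsomal HMG-CoA reductase; compounds tested at several concentrations, each in triplicate; control uses phosphate buffer instead of compound, blank uses buffer instead of enzyme. Absorbance read at 405 nm; % inhibition from blank-corrected OD of test versus control; IC50 fitted from the inhibition-concentration series.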

[2] = target: T2, 3-hydroxy-3-methylglutaryl-coenzyme A reductase (Sus scrofa) (UniProt Q1W675); assay: as §2; how it was run: as §3
T2 sequence (whole entry): T1 sequence (Q1W675 whole entry)

Gammaproteobacteria = assay: Decrease in Gammaproteobacteria levels in cecum of ob/ob mouse at 1 to 3 mg/kg administered daily via oral gavage for 31 days by 16S rRNA gene high-throughput sequencing method; assay type: functional, organism-based; how it was run: as §1
Mus musculus [3] = assay: In vivo inhibition of alpha-glucosidase activity in ob/ob mouse assessed as accumulation of carbohydrate in lower part of small intestine at 3 mg/kg administered daily via oral gavage for 31 days; assay type: functional, organism-based
[4] = Chemical stability of the compound at 0.4 mg/ml at room temperature after 3 weeks by HPLC method; assay type: physicochemical; conditions: 504 h
Mus musculus [5] = assay: Hypolipidemic activity in ob/ob mouse assessed as decrease in size of adipocytes in white adipose tissue at 3 mg/kg administered daily via oral gavage for 31 days by hematoxylin-eosin staining-based microscopic method; assay type: functional, organism-based
How it was run: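 Male ob/ob mice dosed by gavage (soybean vehicle); liver and abdominal white adipose tissue fixed in 10% formaldehyde-PBS pH 7.4, paraffin-embedded, sectioned, stained with H&E, Oil Red O or sirius red, and examined by light microscopy.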

Mus musculus [6] = assay: Hypolipidemic activity in antibiotic-treated ob/ob mouse assessed as decrease in hepatic LDL-C levels at 3 mg/kg administered daily via oral gavage for 3 weeks; assay type: functional, organism-based
How it was run: (§4)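 Male ob/ob mice pretreated three weeks with ampicillin (1 g/L), vancomycin, neomycin, gentamycin and erythromycin. Groups of n = 8 given 3.0 mg/kg/day orally in soybean vehicle versus vehicle. Plasma and hepatic lipids, fasting glucose, OGTT (glucose 2 g/kg after overnight fast) and HbA1c measured.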

Mus musculus [7] = assay: Antiobesity activity in ob/ob mouse assessed as reduction in LEE index at 3 mg/kg administered daily via oral gavage for 31 days relative to vehicle-treated control; assay type: functional, organism-based
How it was run: (§5)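 Male ob/ob mice, n = 10 per group, grouped by blood glucose and body weight. Daily gavage at 0.3, 1.0 or 3.0 mg/kg in soybean vehicle, with soybean vehicle controls and C57BL/6J controls. Body weight, cumulative food intake, LEE index, fat mass and lean mass recorded. Mean ± SEM, one-way ANOVA with Tukey test.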

Mus musculus [8] = assay: Antiobesity activity in ob/ob mouse assessed as reduction in weight gain at 3 mg/kg administered daily via oral gavage for 31 days relative to vehicle-treated control; assay type: functional; set-up: scale not given: the % may be the effect or the level left; how it was run: as §5
[9] = AUC (0 to infinity) in Sprague-Dawley rat at 2 mg/kg, po; assay type: ADME, organism-based; set-up: dose 2 mg/kg, route oral, time infinity; conditions: in vivo
How it was run: (§6)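 Male Sprague-Dawley rats (n = 6, 0.21–0.23 kg), single oral dose 2.0 mg/kg. Orbital blood sampled 0–16 h into heparinized tubes. Plasma was protein-precipitated with methanol, with internal standard added. Quantified by UPLC-ESI(+)-QTOF-MS in SIM mode on a C18 column with a methanol/0.3% formic acid water gradient. Linear range 0.54–107 ng/ml.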

Mus musculus [10] = assay: Antiobesity activity in ob/ob mouse assessed as reduction in absolute fat mass at 3 mg/kg administered daily via oral gavage for 31 days; assay type: functional, organism-based; how it was run: as §5
Mus musculus [11] = assay: Hypoglycemic activity in antibiotic-treated ob/ob mouse assessed as decrease in blood glucose AUC at 3 mg/kg administered daily via oral gavage for 3 weeks by OGTT; assay type: functional, organism-based; how it was run: as §4
Alistipes = assay: Decrease in Alistipes levels in cecum of ob/ob mouse at 3 mg/kg administered daily via oral gavage for 31 days by 16S rRNA gene high-throughput sequencing method; assay type: functional, organism-based; how it was run: as §1
Mus musculus [12] = assay: Antiobesity activity in C57BL/6J DIO mouse assessed as reduction in weight gain at 3 mg/kg administered daily via oral gavage for 5 weeks relative to vehicle-treated control; assay type: functional; set-up: scale not given: the % may be the effect or the level left
How it was run: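 Male C57BL/6J mice on high-fat diet, n = 8 per group, grouped by blood glucose and body weight. Daily oral gavage at 0.3, 1.0 or 3.0 mg/kg in soybean vehicle for 5 weeks. Vehicle groups were on normal diet and on high-fat diet.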

Mus musculus [13] = assay: Hypoglycemic activity in ob/ob mouse assessed as decrease in fasting blood glucose levels administered daily via oral gavage for 28 days; assay type: functional, organism-based
How it was run: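 Male ob/ob mice, n = 10 per group, daily gavage at 0.3, 1.0 or 3.0 mg/kg in soybean vehicle. Fasting and free-diet blood glucose and HbA1c measured.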

[14] = Half life in Sprague-Dawley rat at 2 mg/kg, po; assay type: ADME, organism-based; conditions: in vivo; how it was run: as §6

For CC(C)=CCC/C(C)=C/CCC1=C[C@H](c2ccc(C(C)(C)C)cc2)OC1=O, the Activity (Fusobacterium) was “Active”, the IC50 [1] was 5.82 µM and the inhibition [2] was “Dose-dependent effect”. The Activity (Gammaproteobacteria) was “Active”, the inhibition (Mus musculus [3]) was “Active” and the Stability [4] was “Stable”. The Activity (Mus musculus [5]) was “Active”, the Activity (Mus musculus [6]) was “inactive” and the Activity (Mus musculus [7]) was “Active”. For the same compound, the Activity (Mus musculus [8]) was 68%, the AUC(0-inf) [9] was 280 ng·h/mL and the Activity (Mus musculus [10]) was “Active”. For the same compound, the Activity (Mus musculus [11]) was “inactive”, the Activity (Alistipes) was “Active” and the Activity (Mus musculus [12]) was 25.4%. For the same compound, the Activity (Mus musculus [13]) was “Dose-dependent effect” and the half-life [14] was 1.8 h.
